From ChEMBL document CHEMBL4041529, “Structure-Guided Design of EED Binders Allosterically Inhibiting the Epigenetic Polycomb Repressive Complex 2 (PRC2) Methyltransferase” (J Med Chem, 2017) come the findings set out here.

Data set [1] concerns the target T1, Polycomb protein EED (Homo sapiens, UniProt O75530). The data set is described as follows: Inhibition of human PRC2-EED (76 to 441 residues) expressed in Escherichia coli BL21 (DE3) using histone H3[21 to 44, K27MeO] as substrate and SAM as co-factor measured after 2 hrs by LC-MS/MS method.
In data set [2] the target is T1, Polycomb protein EED. The data set is described as follows: Inhibition of EED in human G401 cells assessed as reduction in H3K27 methylation measured after 48 hrs by ELISA method. In kind it is cell-based. An outline of the steps: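 G-401 rhabdoid cells at 37 °C, 5% CO2 were seeded, grown 24 h, then given serial dilutions for 48 h against a matched DMSO control. Cells were PBS-washed, lysed in 0.4 N HCl for 30 min at 4 °C and neutralized. Lysate was coated overnight at 4 °C, blocked with TBST/5% BSA, then probed with antibody and ECL. H3K27Me3 was normalized to H3, and IC50 came from a dose-response fit.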

For a further data set, the system named is Pfeiffer. The data set is described as follows: Antiproliferative activity against human Pfeiffer cells harboring EZH2 mutant measured after 6 days by CellTiter-Glo assay. In kind it is functional, cell-based. As to conditions: for EC50: 144 h. An outline of the steps:
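Exponentially growing Pfeiffer B-lymphocyte cells were exposed to compound for 6 days. Growth was read by CellTiter-Glo luminescence. Percent inhibition was taken versus a DMSO control, and IC50 was obtained by curve fitting.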
(Cellular ATP, detected with luciferase, serves as a proxy for viable cell number.)

Data set [3] can be described thus: Dissociation constant, pKa of the compound by electrophoresis/potentiometric method. The format is physicochemical.
For data set [4], the target named is T1, Polycomb protein EED. Briefly: Binding affinity to human methionine-13Cepsilon-methyl labeled PRC2-EED (76 to 441 residues) expressed in Escherichia coli BL21 (DE3) by 2D NMR method. The essentials: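 2D [13C,1H]-HSQC at 600 MHz, 296 K, on 40 μM selectively methionine-13Cε-methyl-labeled EED76–441 in 25 mM d-Tris pH 8, 150 mM NaCl, 2 mM d-DTT, 10% D2O. The protein was titrated with increasing ligand, and KD was derived from the chemical shift perturbations.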

T1 sequence (O75530 whole entry, the tested form may be a part): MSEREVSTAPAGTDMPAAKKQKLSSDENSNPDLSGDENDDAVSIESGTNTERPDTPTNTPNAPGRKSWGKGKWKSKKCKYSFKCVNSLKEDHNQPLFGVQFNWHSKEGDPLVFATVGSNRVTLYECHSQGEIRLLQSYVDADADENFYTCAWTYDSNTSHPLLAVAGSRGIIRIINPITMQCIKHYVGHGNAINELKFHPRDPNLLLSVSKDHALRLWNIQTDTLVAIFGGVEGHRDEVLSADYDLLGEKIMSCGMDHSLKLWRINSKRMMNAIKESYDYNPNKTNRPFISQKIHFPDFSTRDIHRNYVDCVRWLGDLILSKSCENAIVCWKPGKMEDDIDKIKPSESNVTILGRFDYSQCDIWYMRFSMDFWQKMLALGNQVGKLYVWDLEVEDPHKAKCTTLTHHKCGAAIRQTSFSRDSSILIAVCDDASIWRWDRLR

Take `COc1ccc(F)c(CC2CCc3c(C(C)C)nc(N)n3C2)c1` (centres undefined): the concentration for half-maximal inhibition (IC50) (commonly the concentration that gives 50% inhibition) against Polycomb protein EED [1] was determined as 1.3 µM; on Polycomb protein EED [2], 2.9 µM. The half-maximal effective concentration (EC50) (in general, the concentration that produces a half-maximal response) in the data set on Pfeiffer was found to be 4.4 µM.

For the compound `N=C(N)N1CCCC(Cc2cccc3occc23)C1` (centres undefined), the results for the IC50 on Polycomb protein EED [1] and at Polycomb protein EED [2] were 2.1 µM and 2.5 µM, respectively. In data set [3], the pKa – broadly, the negative logarithm of the acid dissociation constant – is > 11.

For the compound `COc1ccc(CC2CCCNC2)cc1` (centres undefined), the 50% inhibitory concentration (IC50) against Polycomb protein EED [1] is > 500 µM.

In turn, `c1cc(CC2CCCNC2)c2ccoc2c1` (centres undefined) registered a half-inhibitory concentration (IC50) against Polycomb protein EED [1] of 40 µM. The compound further came in with a pKa in data set [3] of 9.8.

Take `CC(C)c1nc(N)n2c1CCC(Cc1ccccc1F)C2` (centres undefined): at Polycomb protein EED [1], the concentration for half-maximal inhibition (IC50) came to 7.9 µM.

In the case of `Nc1ncc2n1CC(Cc1cccc3occc13)CC2` (centres undefined), the IC50 on Polycomb protein EED [1] worked out at 2.7 µM; on Polycomb protein EED [2], 12.4 µM.

`CC(C)c1nc(N)n2c1CCC(Cc1cccc3c1OCO3)C2` (centres undefined) showed an IC50 at Polycomb protein EED [1] of 0.43 µM. For the same compound, at Polycomb protein EED [2], the IC50 was determined as 2 µM. Also, in the data set with Pfeiffer, the Activity result is “Dose-dependent effect” and the EC50 came to 3.4 µM.

For `c1cc(CC2CCCNC2)c2c(c1)OCO2` (centres undefined), on Polycomb protein EED [1], 35 µM corresponded to half-maximal inhibition (IC50).

On to `N=C(N)N1CCCC(Cc2cccc3ccoc23)C1` (centres undefined), for which the concentration for half-maximal inhibition (IC50) stood at 2.8 µM against Polycomb protein EED [1] and 2.5 µM at Polycomb protein EED [2].

The compound `COc1cccc(CC2CCCNC2)c1` (centres undefined) yielded an IC50 at Polycomb protein EED [1] of 95 µM. Also, the Kd (in general, a measure of binding affinity in units of concentration) at Polycomb protein EED [4] was found to be 32 µM. In data set [3], the pKa was 9.9.

On to `c1ccc(CC2CCCNC2)cc1` (centres undefined), for which the IC50 against Polycomb protein EED [1] was > 500 µM.

Take `Nc1ncc2n1CC(Cc1cccc3c1OCO3)CC2` (centres undefined): the results for the IC50 at Polycomb protein EED [1] and on Polycomb protein EED [2] were 1.3 µM and 1 µM, respectively. In data set [3], this compound came in with a pKa of 9.2.

On Polycomb protein EED [1], `c1cc(CC2CCCNC2)c2occc2c1` (centres undefined) returned a half-inhibitory concentration (IC50) of 95 µM.

The compound `NC(=O)N1CCCC(Cc2cccc3ccoc23)C1` (centres undefined) displayed an IC50 at Polycomb protein EED [1] of 174 µM.

`N=C(N)N1CCCC(Cc2cccc3c2OCO3)C1` (centres undefined): the IC50 is 3.9 µM on Polycomb protein EED [1] and 1.6 µM on Polycomb protein EED [2]. The pKa in data set [3] is > 11.

Compound `COc1cc(CC2CCCNC2)ccc1F` (centres undefined) came in with a 50% inhibitory concentration (IC50) against Polycomb protein EED [1] of 119 µM.

Consider `COc1cccc(CC2CCCN(C(=N)N)C2)c1` (centres undefined), for which the IC50 against Polycomb protein EED [1] worked out at 43 µM. For the same compound, in data set [3], the pKa is > 11.
